# Experimental data: PMC5060091 (ChemMedChem, 2016)
# Where “and” joins values, the source holds several entries; their conditions need not be identical. Equal entries are not always repeated. Where two headings read alike, the source gives them in different places.
# Legend:
# [1] = tested on: Aspergillus flavus ATCC MYA-3631; assay: MIC, broth dilution, strain K; assay type: cell-based; conditions: for MIC: Aspergillus flavus
# [2] = tested on: C. albicans ATCC 90819(R); conditions: strain D; azoles; previously reported; cited from earlier work
# [3] = tested on: C. albicans ATCC 64124; conditions: strain B; azoles; previously reported; cited from earlier work
# [4] = tested on: C. albicans ATCC MYA-1237(R); conditions: strain F; azoles; previously reported; cited from earlier work
# [5] = tested on: C. albicans ATCC MYA-2310(S); conditions: strain E; azoles; previously reported; cited from earlier work
# [6] = tested on: Aspergillus terreus ATCC MYA-3633; assay: MIC, broth dilution, strain M; assay type: cell-based; conditions: for MIC: Aspergillus terreus
# [7] = tested on: Candida albicans ATCC 10231; conditions: strain A; azoles; previously reported; cited from earlier work
# [8] = tested on: C. albicans ATCC MYA-2876(S); conditions: strain C; azoles; previously reported; cited from earlier work
# [9] = tested on: Aspergillus nidulans ATCC 38163; conditions: strain L; previously reported; cited from earlier work
# [10] = tested on: C. albicans ATCC MYA-1003(R); conditions: strain G; azoles; previously reported; cited from earlier work
# [11] = tested on: C. albicans ATCC 64124; assay: MIC, broth dilution, strain B; assay type: cell-based, Candida albicans; conditions: for MIC: Candida albicans
# Method in brief: (§1)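 Broth dilution MIC assay on the Candida panel: C. albicans strains A–G, C. glabrata (H), C. krusei (I) and C. parapsilosis (J). Test compounds were delivered in DMSO, with DMSO kept below 1% in the assay. The MIC is reported in µg/mL, with µM in parentheses. Reference antifungals (a polyene and four azoles) were run alongside.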
# [12] = tested on: C. albicans ATCC MYA-1237(R); assay: MIC, broth dilution, strain F; assay type: cell-based, Candida albicans; conditions: for MIC: Candida albicans
# Method in brief: as §1
# [13] = tested on: C. albicans ATCC MYA-2310(S); assay: MIC, broth dilution, strain E; assay type: cell-based, Candida albicans; conditions: for MIC: Candida albicans
# Method in brief: as §1
# [14] = tested on: Candida and Aspergillus strains; assay: MIC against whole panel of fungal strains; assay type: cell-based; conditions: read-out: MIC values against the panel of fungal strains
# Method in brief: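 Whole-cell broth dilution MIC across Candida strains A–J and three Aspergillus strains: A. flavus ATCC MYA-3631, A. nidulans ATCC 38163 and A. terreus ATCC MYA-3633. Aspergillus was tested as freshly harvested spores. DMSO was below 1% in the assay. Values are given in µg/mL (and µM), with a polyene and four azoles as reference agents.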
# [15] = tested on: C. albicans ATCC 64124 (strain B); assay: Time-kill assay; assay type: cell-based, Candida albicans
# [16] = tested on: C. albicans ATCC 90819(R); assay: MIC, broth dilution, strain D; assay type: cell-based, Candida albicans; conditions: for MIC: Candida albicans
# Method in brief: as §1
# [17] = tested on: C. albicans ATCC MYA-2876(S); assay: MIC, broth dilution, strain C; assay type: cell-based, Candida albicans; conditions: for MIC: Candida albicans
# Method in brief: as §1
# [18] = tested on: Candida albicans ATCC 10231; assay: MIC, broth dilution, strain A; assay type: cell-based; conditions: for MIC: Candida albicans
# Method in brief: as §1
# [19] = tested on: C. albicans ATCC MYA-1003(R); assay: MIC, broth dilution, strain G; assay type: cell-based, Candida albicans; conditions: for MIC: Candida albicans
# Method in brief: as §1
# [20] = tested on: Candida glabrata ATCC 2001; assay: MIC, broth dilution, strain H; assay type: cell-based; conditions: compounds 1–4n and AmB
# Method in brief: as §1
# [21] = tested on: Aspergillus nidulans ATCC 38163; assay: MIC, broth dilution, strain L; assay type: cell-based; conditions: strain L; all compounds
# [22] = tested on: murine red blood cells (mRBCs); conditions: data previously presented; cited from earlier work
# [23] = tested on: Candida krusei ATCC 6258; assay: MIC, broth dilution, strain I; assay type: cell-based; conditions: compounds 1–4n and AmB
# Method in brief: as §1
# [24] = tested on: Candida strains (A–J); assay: MIC against panel of Candida strains; assay type: cell-based
# Method in brief: as §1
# [25] = tested on: C. albicans ATCC 10231 (strain A); assay: ROS induction assay; assay type: cell-based, Candida albicans; conditions: 1× and 2× MIC, 1-h treatment; H2O2 1 mM
# Method in brief: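 C. albicans ATCC 10231 cells were incubated 1 h at 37 °C with test compound at 1× or 2× MIC, with no drug (negative control), or with 1 mM H₂O₂ (positive control). DCFH-DA (40 µg/mL) was then added. ROS were detected and imaged by fluorescence microscopy.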
# [26] = tested on: Candida parapsilosis ATCC 22019; assay: MIC, broth dilution, strain J; assay type: cell-based; conditions: compounds 1–4n and AmB
# Method in brief: as §1
# [27] = read-out: MIC (MIC-0) in µM (parentheses)
# [28] = 2× MIC (1 25, 2a 25, 3a 0.78, AmB 7.8 µg/mL)
# [29] = strain F, compounds 1–4n and AmB
# [30] = strain E, compounds 1–4n and AmB
# [31] = strain D, compounds 1–4n and AmB
# [32] = strain C, compounds 1–4n and AmB
# [33] = strain A, compounds 1–4n and AmB
# [34] = strain G, compounds 1–4n and AmB
molecule,measurement,setting,value
"CC[C@@H]([C@H](C)O)n1ncn(-c2ccc(N3CCN(c4ccc(OC[C@@H]5CO[C@@](Cn6cncn6)(c6ccc(F)cc6F)C5)cc4)CC3)cc2)c1=O [POS, posaconazole]",MIC,[1]; read-out: MIC (MIC-0),0.24 µg/mL
same,MIC,[1]; [27],0.34 µM
same,MIC (MIC-2),[2],31.2 µg/mL
same,MIC (MIC-2) in µM (parentheses),[2],44.5 µM
same,MIC (MIC-2),[3],> 62.5 µg/mL
same,MIC (MIC-2) in µM (parentheses),[3],> 89.3 µM
same,MIC (MIC-2),[4],15.6 µg/mL
same,MIC (MIC-2) in µM (parentheses),[4],22.3 µM
same,MIC (MIC-2),[5],31.2 µg/mL
same,MIC (MIC-2) in µM (parentheses),[5],44.5 µM
same,MIC,[6]; read-out: MIC (MIC-0),0.48 µg/mL
same,MIC,[6]; [27],0.68 µM
same,MIC (MIC-2),[7],0.5 µg/mL
same,MIC (MIC-2) in µM (parentheses),[7],0.71 µM
same,MIC (MIC-2),[8],7.8 µg/mL
same,MIC (MIC-2) in µM (parentheses),[8],11.1 µM
same,MIC (MIC-0),[9],0.195 µg/mL
same,MIC (MIC-0) in µM (parentheses),[9],0.28 µM
same,MIC (MIC-2),[10],15.6 µg/mL
same,MIC (MIC-2) in µM (parentheses),[10],22.3 µM
"CCC(C)n1ncn(-c2ccc(N3CCN(c4ccc(OCC5COC(Cn6cncn6)(c6ccc(Cl)cc6Cl)O5)cc4)CC3)cc2)c1=O (stereo not shown) [ITC, itraconazole]",MIC,[1]; read-out: MIC (MIC-0),0.48 µg/mL
same,MIC,[1]; [27],0.68 µM
same,MIC (MIC-2),[2],31.2 µg/mL
same,MIC (MIC-2) in µM (parentheses),[2],44.2 µM
same,MIC (MIC-2),[3],> 62.5 µg/mL
same,MIC (MIC-2) in µM (parentheses),[3],> 88.6 µM
same,MIC (MIC-2),[4],31.2 µg/mL
same,MIC (MIC-2) in µM (parentheses),[4],44.2 µM
same,MIC (MIC-2),[5],31.2 µg/mL
same,MIC (MIC-2) in µM (parentheses),[5],44.2 µM
same,MIC,[6]; read-out: MIC (MIC-0),0.975 µg/mL
same,MIC,[6]; [27],1.38 µM
same,MIC (MIC-2),[7],0.5 µg/mL
same,MIC (MIC-2) in µM (parentheses),[7],0.71 µM
same,MIC (MIC-2),[8],7.8 µg/mL
same,MIC (MIC-2) in µM (parentheses),[8],11.1 µM
same,MIC (MIC-0),[9],0.195 µg/mL
same,MIC (MIC-0) in µM (parentheses),[9],0.28 µM
same,MIC (MIC-2),[10],31.2 µg/mL
same,MIC (MIC-2) in µM (parentheses),[10],44.2 µM
"C[C@@H]1[C@H](O)[C@@H](C)/C=C/C=C/C=C/C=C/C=C/C=C/C=C/[C@H](O[C@@H]2O[C@H](C)[C@@H](O)[C@H](N)[C@@H]2O)C[C@@H]2O[C@](O)(C[C@@H](O)C[C@@H](O)[C@H](O)CC[C@@H](O)C[C@@H](O)CC(=O)O[C@H]1C)C[C@H](O)[C@H]2C(=O)O [AmB, amphotericin B]",MIC,"[11]; ATCC64124, read-out: MIC (MIC-0)",3.9 µg/mL
same,MIC,"[11]; ATCC64124, read-out: MIC (MIC-0) in µM (parentheses)",4.22 µM
same,MIC,[12]; read-out: MIC (MIC-0),3.9 µg/mL
same,MIC,[12]; [27],4.22 µM
same,MIC,[13]; read-out: MIC (MIC-0),1.95 µg/mL
same,MIC,[13]; [27],2.11 µM
same,MIC,[6]; read-out: MIC (MIC-0),3.9 µg/mL
same,MIC,[6]; [27],4.22 µM
same,MIC,[14],0.98 to 15.6 µg/mL
same,time from which completely fungicidal,[15]; 2× MIC,6 h
same,time-kill effect,[15]; [28],completely fungicidal
same,MIC,"[16]; ATCC90819, read-out: MIC (MIC-0)",0.98 µg/mL
same,MIC,"[16]; ATCC90819, read-out: MIC (MIC-0) in µM (parentheses)",1.06 µM
same,MIC,[17]; read-out: MIC (MIC-0),1.95 µg/mL
same,MIC,[17]; [27],2.11 µM
same,MIC,"[18]; ATCC10231, read-out: MIC (MIC-0)",3.9 µg/mL
same,MIC,"[18]; ATCC10231, read-out: MIC (MIC-0) in µM (parentheses)",4.22 µM
same,MIC,[19]; read-out: MIC (MIC-0),3.9 µg/mL
same,MIC,[19]; [27],4.22 µM
ebsulfur [Compound 2a],MIC (MIC-0),[20],6.25 µg/mL
same,MIC (MIC-0) in µM (parentheses),[20],27.5 µM
same,MIC (MIC-0) in µM (parentheses),"[11]; strain B, compounds 1–4n and AmB",> 55.0 µM
same,MIC (MIC-0),"[1]; strain K, all compounds",6.25 µg/mL
same,MIC (MIC-0) in µM (parentheses),"[1]; strain K, all compounds",27.5 µM
same,MIC (MIC-0),[21],6.25 µg/mL
same,MIC (MIC-0) in µM (parentheses),[21],27.5 µM
same,concentration until which no significant hemolytic activity was shown,[22],15.6 µg/mL and 68.6 µM
same,MIC (MIC-0),[12]; [29],> 12.5 µg/mL
same,MIC (MIC-0) in µM (parentheses),[12]; [29],> 55.0 µM
same,MIC (MIC-0),[13]; [30],6.25 µg/mL
same,MIC (MIC-0) in µM (parentheses),[13]; [30],27.5 µM
same,MIC (MIC-0),[23],3.13 µg/mL
same,MIC (MIC-0) in µM (parentheses),[23],13.8 µM
same,MIC values against Candida strains,"[24]; strains A, B, C, F, G and J (poorly active)",≥ 12.5 µg/mL
same,MIC values against Candida strains,"[24]; strains D, E, H and I (active)",1.56 to 6.25 µg/mL
same,MIC (MIC-0),"[6]; strain M, all compounds",6.25 µg/mL
same,MIC (MIC-0) in µM (parentheses),"[6]; strain M, all compounds",27.5 µM
same,time-kill effect,"[15]; 1× MIC (1 12.5, 2a 12.5, 3a 0.39, AmB 3.9 µg/mL)",fungistatic
same,time-kill effect,[15]; [28],fungicidal
same,fungicidal concentration,[15]; time-kill curves,25 µg/mL and 110 µM
same,MIC (MIC-0),[16]; [31],3.13 µg/mL
same,MIC (MIC-0) in µM (parentheses),[16]; [31],13.8 µM
same,ROS induction (DCFH-DA fluorescence),[25],highly fluorescent
same,MIC (MIC-0),[26],12.5 µg/mL
same,MIC (MIC-0) in µM (parentheses),[26],55.0 µM
same,MIC (MIC-0),[17]; [32],12.5 µg/mL
same,MIC (MIC-0) in µM (parentheses),[17]; [32],55.0 µM
same,MIC (MIC-0),[18]; [33],12.5 µg/mL
same,MIC (MIC-0) in µM (parentheses),[18]; [33],55.0 µM
same,MIC (MIC-0),[19]; [34],> 12.5 µg/mL
same,MIC (MIC-0) in µM (parentheses),[19]; [34],> 55.0 µM
